Activity calls are given as the source filed them. No cut-off for these calls is given here.
How the values were obtained:
Huh-7.5.1 [1] = test: Inhibition of Histone acetyltransferase in human Huh7.5.1 cells assessed as hepatitis C virus-induced EGF mRNA level measured after 72 hrs; type: cell-based
Outline: (§1)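 Huh7.5.1 cells differentiated with dimethyl sulfoxide, then infected with HCV until they expressed the poor-prognosis status of the prognostic liver signature. Infected cells were then incubated with chromatin modifier/reader inhibitors. Concentrations were chosen as non-toxic from MTT viability tests on non-infected differentiated cells at 72 h (n=3, viability relative to untreated cells).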

Huh-7.5.1 [2] = test: Inhibition of Histone acetyltransferase in human Huh7.5.1 cells assessed as hepatitis C virus-induced NFkappaB mRNA level measured after 72 hrs; type: cell-based; outline: as §1
Huh-7.5.1 [3] = test: Inhibition of Histone acetyltransferase in human Huh7.5.1 cells infected with hepatitis C virus assessed as effect on viral load; type: cell-based
Mus musculus [4] = test: Decrease in SOX9 gene expression in DEN/CDAHFD-induced NASH C57BL/6 mouse model at 50 mg/kg, IP for 5 days a week by CHIP-qPCR assay; type: functional, organism-based; conditions: time 5.0 day
Outline: (§2)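 ChIP-qPCR on livers of control, DEN/CDAHFD and treated DEN/CDAHFD mice (IP 5 days/week from week 12, harvest at 30 weeks) measured BRD4 recruitment to promoter-enhancer regions of the named genes, using BRD4 antibody against an IgG control. Groups were compared by Mann-Whitney U test.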

Mus musculus [5] = test: Decrease in EPCAM gene expression in DEN/CDAHFD-induced NASH C57BL/6 mouse model at 50 mg/kg, IP for 5 days a week by CHIP-qPCR assay; type: functional, organism-based; conditions: time 5.0 day; outline: as §2
Mus musculus [6] = test: Reduction of liver fibrosis in DEN/CDAHFD-induced NASH C57BL/6 mouse model assessed as decrease in Acta2 gene expression at 50 mg/kg, IP for 5 days a week by qRT-PCR analysis; type: functional, organism-based; conditions: time 5.0 day
Outline: (§3)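 DEN (35 mg/kg IP, day 15)/CDAHFD-fed male C57BL/6 mice were dosed IP 5 days/week from 12 weeks of age in 10% hydroxypropyl-β-cyclodextrin, or given vehicle. Livers were taken at 30 weeks and hepatic fibrotic and inflammatory gene expression was quantified by qRT-PCR, n=3 per group; means±SD, unpaired t-test.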

Mus musculus [7] = test: Reduction of liver fibrosis in DEN/CDAHFD-induced NASH C57BL/6 mouse model assessed as decrease in Tgf gene expression at 50 mg/kg, IP for 5 days a week by qRT-PCR analysis; type: functional, organism-based; conditions: time 5.0 day; outline: as §3
Mus musculus [8] = test: Antitumor activity in DEN/CDAHFD-induced NASH C57BL/6 mouse model assessed as decrease in number of tumor at 50 mg/kg, IP for 5 days a week; type: functional, organism-based; conditions: time 5.0 day
Outline: (§4)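 Male C57BL/6 mice, single IP diethylnitrosamine 35 mg/kg on day 15. From 6 weeks of age fed CDAHFD (60 kcal% fat, 0.1% methionine). From 12 weeks, randomised to IP dosing 5 days/week, drug in 10% (2-hydroxypropyl)-β-cyclodextrin or vehicle alone. Livers harvested at 30 weeks; body weight, liver weight and tumour nodule counts recorded (n=8 per group), with H&E and Sirius red sections; means±SEM, unpaired t-test.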

Mus musculus [9] = test: Antitumor activity in DEN/CDAHFD-induced NASH C57BL/6 mouse model assessed as decrease in tumor nodules at 50 mg/kg, IP for 5 days a week by hematoxylin and eosin staining based microscopic analysis; type: functional, organism-based; conditions: time 5.0 day; outline: as §4
Mus musculus [10] = test: Antitumor activity in DEN/CDAHFD-induced NASH C57BL/6 mouse model assessed as decrease in tumor nodules at 50 mg/kg, IP for 5 days a week by sirus red staining based microscopic analysis; type: functional, organism-based; conditions: time 5.0 day; outline: as §4
Mus musculus [11] = test: Effect on c-Myc expression in DEN/CDAHFD-induced NASH C57BL/6 mouse model at 50 mg/kg, IP for 5 days a week by Western blot analysis; type: functional, organism-based; conditions: time 5.0 day
Outline: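 Liver lysates from control/PBS, vehicle and treated DEN/CDAHFD mice (n=3 each; 30 weeks; IP 5 days/week in 10% hydroxypropyl-β-cyclodextrin) were probed by western blot for c-Myc. Blots from six animals were quantified by densitometry and compared by unpaired t-test.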

Mus musculus [12] = test: Reduction of liver fibrosis in DEN/CDAHFD-induced NASH C57BL/6 mouse model assessed as decrease in Col1A gene expression at 50 mg/kg, IP for 5 days a week by qRT-PCR analysis; type: functional, organism-based; conditions: time 5.0 day; outline: as §3
Mus musculus [13] = test: Effect on body weight in DEN/CDAHFD-induced NASH C57BL/6 mouse model at 50 mg/kg, IP for 5 days a week; type: functional, organism-based; conditions: time 5.0 day; outline: as §4
Mus musculus [14] = test: Reduction of liver fibrosis in DEN/CDAHFD-induced NASH C57BL/6 mouse model assessed as decrease in collagen proportional area at 50 mg/kg, IP for 5 days a week; type: functional, organism-based; conditions: time 5.0 day
Outline: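 Fibrosis was scored as collagen proportional area by quantitative digital analysis of whole-scanned Sirius red-stained liver sections. Sections came from DEN/CDAHFD male C57BL/6 mice harvested at 30 weeks after IP dosing 5 days/week from week 12 (cyclodextrin vehicle), n=3 per group; means±SD.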

Mus musculus [15] = test: Decrease in NFkappaB2 gene expression in DEN/CDAHFD-induced NASH C57BL/6 mouse model at 50 mg/kg, IP for 5 days a week by CHIP-qPCR assay; type: functional, organism-based; conditions: time 5.0 day; outline: as §2
Mus musculus [16] = test: Decrease in KRT7 gene expression in DEN/CDAHFD-induced NASH C57BL/6 mouse model at 50 mg/kg, IP for 5 days a week by CHIP-qPCR assay; type: functional, organism-based; conditions: time 5.0 day; outline: as §2
Mus musculus [17] = test: Reduction of liver inflammation in DEN/CDAHFD-induced NASH C57BL/6 mouse model assessed as decrease in Ccl2 gene expression at 50 mg/kg, IP for 5 days a week by qRT-PCR analysis; type: functional, organism-based; conditions: time 5.0 day; outline: as §3
Mus musculus [18] = test: Reduction of liver inflammation in DEN/CDAHFD-induced NASH C57BL/6 mouse model assessed as decrease in TNFa gene expression at 50 mg/kg, IP for 5 days a week by qRT-PCR analysis; type: functional, organism-based; conditions: time 5.0 day; outline: as §3
Mus musculus [19] = test: Reduction of liver weight in DEN/CDAHFD-induced NASH C57BL/6 mouse model at 50 mg/kg, IP for 5 days a week; type: functional, organism-based; conditions: time 5.0 day; outline: as §4

Structure (SMILES): COc1cc(/C=C/c2cc(/C=C/c3ccc(O)c(OC)c3)n(-c3ccc(C(=O)O)cc3)n2)ccc1O
- inhibition (Huh-7.5.1 [1]): Active
- inhibition (Huh-7.5.1 [2]): Active
- inhibition (Huh-7.5.1 [3]): inactive

Structure (SMILES): Cc1sc2c(c1C)C(c1ccc(Cl)cc1)=N[C@@H](CC(=O)OC(C)(C)C)c1nnc(C)n1-2
- inhibition (Mus musculus [4]): Active
- inhibition (Mus musculus [5]): Active
- inhibition (Mus musculus [6]): Active
- inhibition (Mus musculus [7]): Active
- inhibition (Mus musculus [8]): Active
- inhibition (Mus musculus [9]): Active
- inhibition (Mus musculus [10]): Active
- Activity (Mus musculus [11]): inactive
- inhibition (Mus musculus [12]): Active
- Activity (Mus musculus [13]): inactive
- inhibition (Mus musculus [14]): Active
- inhibition (Mus musculus [15]): Active
- inhibition (Mus musculus [16]): Active
- inhibition (Mus musculus [17]): Active
- inhibition (Mus musculus [18]): Active
- inhibition (Mus musculus [19]): Active

Structure (SMILES): CC1=NN(c2ccc(C(=O)O)cc2)C(=O)/C1=C\c1ccc(-c2cc(C)c(C)cc2[N+](=O)[O-])o1
- inhibition (Huh-7.5.1 [3]): inactive

From ChEMBL document CHEMBL5712089, “Targeting clinical epigenetic reprogramming for chemoprevention of metabolic and viral hepatocellular carcinoma” (Gut, 2021)
